Source: PubChem (several laboratories)
Casp6 inh: blocks human caspase-6 cleavage activity | P55212 | purified caspase-6, Z-VEID-R110 cleavage fluorescence | inhibition, % at 12.5 µM | 350,000 compounds, 0.53% hits;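 active = mean inhibition across replicates at least about 35%, with every replicate also reaching that limit, limit read from the data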
Target sequence (P55212 24-179 limits assumed): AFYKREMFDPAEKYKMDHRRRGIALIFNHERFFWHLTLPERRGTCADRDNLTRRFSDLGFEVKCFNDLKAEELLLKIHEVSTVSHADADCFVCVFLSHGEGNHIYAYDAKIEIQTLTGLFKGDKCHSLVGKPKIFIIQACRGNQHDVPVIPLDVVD
Target sequence (P55212 194-293 limits assumed): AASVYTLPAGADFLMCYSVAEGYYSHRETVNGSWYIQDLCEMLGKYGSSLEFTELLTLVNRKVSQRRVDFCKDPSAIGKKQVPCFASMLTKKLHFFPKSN
TDP2 inh: TDP2 (human) inhibition, absorbance primary screen; 370,000 compounds, 0.34% hits; inhibition, % at 12.8 µM; recombinant TDP2, T5PNP hydrolysis, p-nitrophenol absorbance 415 nm; AID 720702;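 active = inhibition above the mean of all tested compounds plus 3 SD, set per campaign, cut at about 25% in these data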
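Incubation: 2 h at 37 °C; Test system: recombinant human TDP2; Quantity: enzyme 120 nM; Read-out basis: percent inhibition; Medium: 50 mM Tris-HCl pH 7.5 with Mg2+, KCl, DTT, BSA; Repeats: single replicate; Compound: 12.8 µM single point, 1% DMSO; Signal: epi absorbance; Reagent: 5 mM T5PNP chromogenic substrate; Benchmarks: no-enzyme high, DMSO-plus-enzyme low.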
LEDGF integ inh: blocks HIV-1 LEDGF/p75-dependent DNA integration; TR-FRET IN-LEDGF/p75 DNA integration, Eu/Cy5; inhibition, % at 3.7 µM; 370,000 compounds, 0.64% hits; AID 743269;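 active = inhibition above the screen-wide mean plus 3 SD, cut at about 13% in these data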;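 note: signal is the Cy5 over europium emission ratio at 671 and 618 nm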
MBD2 DNA inh: inhibitors of human MBD2 binding to methylated oligonucleotide | TR-FRET | inhibition, % at 4.4 µM | 370,000 compounds, 0.31% hits | AID 686964; in the data active = inhibition above about 13%
NSD2 HMT inh: blocks human histone methyltransferase NSD2; O96028; NSD2 peptide methylation, AlphaScreen, 120 min; inhibition, % at 12.5 µM; 310,000 compounds, 0.54% hits; in the data active = inhibition above about 50%
UHRF1 MBD2 ctr: human UHRF1 methylated DNA binding inhibitors; Q96T88; inhibition, % at 4.4 µM; 370,000 compounds, 0.75% hits; AID 687016; UHRF1 binding to methylated oligo, TR-FRET;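 note: UHRF1 SRA domain binding a hemimethylated CpG hairpin DNA probe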
UHRF1 ctr MBD2: counter-screen for MBD2 inhibitors: human UHRF1 methylated DNA binding inhibitors; shares compounds with MBD2 DNA inh; UHRF1 binding to methylated oligonucleotide, TR-FRET; inhibition, % at 4.4 µM; 1,000 compounds, 25% hits; AID 720530;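 note: UHRF1 SRA domain binding a labeled hemimethylated CpG hairpin DNA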
MBD2 DBD conf: confirmation of human MBD2-DBD methylated oligonucleotide binding inhibitors; AID 720531; shares compounds with MBD2 DNA inh; 1,000 compounds, 26% hits; inhibition, % at 4.4 µM; TR-FRET MBD2-DBD binding to methylated oligonucleotide; in the data active = inhibition above about 14%
CASP1 counter: selectivity counter-screen: inhibitors of human caspase-1; shares compounds with Casp6 inh; purified caspase-1, Z-YVAD-R110 cleavage fluorescence; activity change, negative = inhibition, % at 35 µM; 100 tested, under 10 active;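 active = compounds lowering fluorescence whose fitted half-maximal concentration is no more than twice their top tested dose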
Target sequence (P29466 whole entry, looked up): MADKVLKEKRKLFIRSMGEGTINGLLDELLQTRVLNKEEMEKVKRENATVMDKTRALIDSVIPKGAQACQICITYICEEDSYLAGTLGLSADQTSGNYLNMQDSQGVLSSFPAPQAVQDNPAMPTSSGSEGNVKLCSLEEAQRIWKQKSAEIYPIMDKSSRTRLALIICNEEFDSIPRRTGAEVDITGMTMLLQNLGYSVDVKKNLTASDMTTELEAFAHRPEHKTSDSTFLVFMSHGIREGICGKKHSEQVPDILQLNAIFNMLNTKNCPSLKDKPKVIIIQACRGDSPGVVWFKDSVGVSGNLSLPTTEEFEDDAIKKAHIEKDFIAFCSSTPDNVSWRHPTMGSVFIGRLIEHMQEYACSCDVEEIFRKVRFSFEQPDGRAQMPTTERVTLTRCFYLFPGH
TDP2 inh conf: human TDP2 inhibition, confirmation. shares compounds with TDP2 inh. recombinant human TDP2, absorbance read-out. inhibition, % at 12.8 µM. 1,100 compounds, 22% hits; in the data active = inhibition above about 25%
IN multimer act: activates HIV-1 integrase multimerization in LEDGF counter-screen | shares compounds with LEDGF integ inh | TR-FRET HIV-1 integrase multimerization, biochemical | activation, % at 7.7 µM | 2,000 compounds, 17% hits | AID 1053131; in the data active = activation above about 8.9%
TR-FRET interf: optically interferes with TR-FRET readout in LEDGF counter-screen | shares compounds with LEDGF integ inh | TR-FRET optical interference counterscreen, HIV-1 IN multimerization | inhibition, % at 7.7 µM | 2,000 tested, under 10 active | AID 1053135;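 active = inhibition above the mean over all tested compounds plus 3 SD, which no compound reached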
LEDGF integ conf: confirmation of HIV-1 LEDGF/p75-dependent integration inhibitors; TR-FRET LEDGF/p75-dependent HIV-1 integration, biochemical; shares compounds with LEDGF integ inh; 2,000 compounds, 36% hits; inhibition, % at 3.7 µM; in the data active = inhibition above about 14%
Each line names hits and unclear results; the compound was inactive in the other large screens (follow-up assays come after a bar, where shown). Shown are actives, neighbours in structure and some others; about 1.8% of the full set was active somewhere. Cut-off read from the data, not from the text of the source, unless noted: active = inhibition above about 21%; inactive = the rest.

CN(C)C(=O)N1CCN(S(=O)(=O)c2ccc3ccccc3c2)CC1	none
COc1ccccc1NC(=O)N1C[C@@H]2N[C@H](C1)C2c1ccc(-c2cccc(C(=O)N(C)C)c2)cc1 (stereo partly drawn)	none (no result: TDP2 inh, LEDGF integ inh, MBD2 DNA inh, NSD2 HMT inh, UHRF1 MBD2 ctr)
O=C1CCCC2=C1C(c1ccco1)Nc1ccc3ccccc3c12 (stereo not drawn)	LEDGF integ inh 33, MBD2 DNA inh 22, UHRF1 MBD2 ctr 50 (no result: Casp6 inh) | UHRF1 ctr MBD2 48 | MBD2 DBD conf 21 | IN multimer act inactive | TR-FRET interf inactive | LEDGF integ conf 53
O=C(NCC1CCN(C(=O)C(=O)c2cccs2)CC1)c1ccc2c(c1)CCO2	MBD2 DNA inh 19 | UHRF1 ctr MBD2 inactive | MBD2 DBD conf inactive
Cc1c(Cl)cccc1NC(=O)CSc1sc2c(O)cc(=O)[nH]c2c1C#N	none
CC(=O)c1sc2nc(-c3ccco3)ccc2c1N	Casp6 inh 64, LEDGF integ inh 59, MBD2 DNA inh 45, UHRF1 MBD2 ctr 92 | UHRF1 ctr MBD2 28 | MBD2 DBD conf inactive | IN multimer act inactive | TR-FRET interf inactive | LEDGF integ conf inactive
CCCn1nc2cc(C(=O)NCc3ccc(OC)cc3)ccc2c1OCC	TDP2 inh 38, MBD2 DNA inh 14, UHRF1 MBD2 ctr 29 (no result: NSD2 HMT inh) | UHRF1 ctr MBD2 inactive | MBD2 DBD conf inactive | TDP2 inh conf inactive
COc1ccc(C(C)=O)cc1COC(=O)c1ccc2c(c1)OCO2	MBD2 DNA inh 13.8 (no result: Casp6 inh) | UHRF1 ctr MBD2 inactive | MBD2 DBD conf inactive
Cc1ccc(C2C(C#N)=C(N)Oc3n[nH]c(-c4cccnc4)c32)o1 (stereo not drawn)	none
Cc1cccc(C)c1-n1nnnc1C1(C)CCC(=O)N1CCCn1ccnc1 (stereo not drawn)	none (no result: NSD2 HMT inh)
Cc1ccc(-c2ccc(CCC(=O)O)n2Cc2ccco2)cc1	MBD2 DNA inh 88 (no result: Casp6 inh) | UHRF1 ctr MBD2 inactive | MBD2 DBD conf inactive
O=C(NCC(c1cccs1)N1CCOCC1)c1cn(-c2ccccc2)nc1-c1ccc(Cl)cc1 (stereo not drawn)	MBD2 DNA inh 14 | UHRF1 ctr MBD2 inactive | MBD2 DBD conf inactive
O=c1c2ccccc2nc(-c2ccccc2)n1/N=C/c1ccc([N+](=O)[O-])cc1	none (no result: Casp6 inh)
O=C(Nc1ccnn1C1CCN(C(=O)c2c(F)cccc2F)CC1)C1CC1	none
N#Cc1ccc(CSc2nnc(NC(=O)C3CCCO3)s2)cc1 (stereo not drawn)	MBD2 DNA inh 16.7, UHRF1 MBD2 ctr 24.5 (no result: Casp6 inh) | UHRF1 ctr MBD2 inactive | MBD2 DBD conf inactive
C[C@H]1CN([C@@H](C)CO)C(=O)Cc2cc(NS(C)(=O)=O)ccc2O[C@@H]1CN(C)Cc1ccc(C(=O)O)cc1	none (no result: TDP2 inh, LEDGF integ inh, MBD2 DNA inh, NSD2 HMT inh, UHRF1 MBD2 ctr)
Cc1ccc(C(=O)NC2CCS(=O)(=O)C2)cc1S(=O)(=O)N1CCCC1 (stereo not drawn)	MBD2 DNA inh 17.0 | UHRF1 ctr MBD2 inactive | MBD2 DBD conf inactive
COCCCN1CCc2[nH]c(=S)[nH]c(=O)c2C1	none (no result: Casp6 inh)
CCCCn1nnnc1C1(C)CCC(=O)N1CCCn1ccnc1 (stereo not drawn)	LEDGF integ inh 16, MBD2 DNA inh 14 (no result: NSD2 HMT inh) | UHRF1 ctr MBD2 inactive | MBD2 DBD conf 16 | IN multimer act inactive | TR-FRET interf inactive | LEDGF integ conf inactive
O=c1oc(-c2ccccc2)nc2sc3c(c12)CCC3	Casp6 inh 72, MBD2 DNA inh 18, UHRF1 MBD2 ctr 46 | UHRF1 ctr MBD2 26 | MBD2 DBD conf 15 | CASP1 counter inactive
CCOc1ccc(NC(=O)CN(C)C(=O)c2cc3c(s2)CCC3)cc1OCC	LEDGF integ inh 16, MBD2 DNA inh 17, UHRF1 MBD2 ctr 27 | UHRF1 ctr MBD2 24 | MBD2 DBD conf 20 | IN multimer act 14 | TR-FRET interf inactive | LEDGF integ conf 18
N#Cc1c(SCC(=O)Nc2nccs2)sc2c(O)cc(=O)[nH]c12	Casp6 inh 82, LEDGF integ inh 18, MBD2 DNA inh 35, UHRF1 MBD2 ctr 77 | UHRF1 ctr MBD2 27 | MBD2 DBD conf 15 | IN multimer act 44 | TR-FRET interf inactive | LEDGF integ conf 34
CN(C)c1ccc(O)c2c1CC1CC3[C@@H](N(C)C)C(=O)C(C(N)=O)=C(O)[C@]3(O)C(=O)C1=C2O (stereo partly drawn)	Casp6 inh 66, LEDGF integ inh 77, MBD2 DNA inh 35, UHRF1 MBD2 ctr 80 (no result: NSD2 HMT inh) | UHRF1 ctr MBD2 36 | MBD2 DBD conf 15 | IN multimer act 51 | TR-FRET interf inactive | LEDGF integ conf 48
Cc1ccc(C)c(NC(=O)CN(C)C(=O)c2cccc(-n3cccc3)c2)c1	Casp6 inh 59, MBD2 DNA inh 22, UHRF1 MBD2 ctr 36 | UHRF1 ctr MBD2 43 | MBD2 DBD conf 33 | CASP1 counter inactive
C[C@@H](NC(=O)[C@H]1N[C@H]2c3ccc(-c4cccnc4)c(=O)n3C[C@H]2[C@@H]1CO)c1ccccc1	none (no result: TDP2 inh, LEDGF integ inh, MBD2 DNA inh, NSD2 HMT inh, UHRF1 MBD2 ctr)
CCC(=O)N[C@@H]1C=C[C@H](CC(=O)NCC2CC2)O[C@@H]1CO	none (no result: TDP2 inh, LEDGF integ inh, MBD2 DNA inh, NSD2 HMT inh, UHRF1 MBD2 ctr)
CCCCN(C(=O)c1cccc(-n2cccc2)c1)c1c(N)n(Cc2ccccc2)c(=O)[nH]c1=O	Casp6 inh 57, MBD2 DNA inh 18, UHRF1 MBD2 ctr 33 | UHRF1 ctr MBD2 43 | MBD2 DBD conf 35 | CASP1 counter inactive
COc1ccc(NC(=O)N(C)C[C@H]2Oc3c(NC(=O)c4ccncc4)cccc3C(=O)N([C@@H](C)CO)C[C@H]2C)cc1	none (no result: TDP2 inh, LEDGF integ inh, MBD2 DNA inh, NSD2 HMT inh, UHRF1 MBD2 ctr)
CCCSC1=N/C(=C\c2ccc([N+](=O)[O-])o2)C(=O)S1	Casp6 inh 75, LEDGF integ inh 35, MBD2 DNA inh 19, UHRF1 MBD2 ctr 52 | UHRF1 ctr MBD2 21 | MBD2 DBD conf inactive | CASP1 counter inactive
